Compounds with a hit are over-represented: about 0.77% of the library has one in this group of screens.
mIAP block: blocks mouse intestinal alkaline phosphatase. purified mouse IAP, CDP-Star luminescence, 30 min. inhibition, % at 10 µM. hit rate 0.2% among 330,000. AID 2806;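 active = inhibition of at least 40% at 10 µM in the primary screen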;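 also: plate controls were DMSO with enzyme for no effect and no enzyme wells for full effect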
mIAP act: mouse IAP activation; muIAP, CDP-Star luminescence, 30 min; active compounds read high; 1 = vehicle-only enzyme signal, 0 = enzyme-free wells; activation factor at 10 µM; hit rate 0.24% among 330,000; AID 2805;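 active = activation factor of at least 2 at 20 µM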
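also added = chemiluminescent substrate CDP-Star | test system = mouse IAP enzyme | signal = chemiluminescence readout | compound = DMSO-dissolved test compounds | incubation = 30 min at room temperature | benchmarks = DMSO wells, no-enzyme wells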
bIAP act: increases bovine intestinal alkaline phosphatase activity; hit rate 0.17% among 200,000; activation factor at 20 µM; purified bovine IAP, CDP-star luminescence, 30 min; active compounds read high; fold of DMSO-control signal, blank-subtracted;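 active = activation factor of 2 or more at 20 µM, a signal rise over negative controls twice the positive control's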
hIAP inh: blocks human intestinal alkaline phosphatase; AID 2544; P09923; inhibition, % at 10 µM; hit rate 0.12% among 330,000; purified IAP, CDP-Star luminescence, 30 min;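 active = inhibition reaching a set limit with compound at 10 µM in the primary screen, cut at about 35% in these data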;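 also: plate controls were DMSO wells with enzyme for no effect and no-enzyme buffer wells for full effect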
Target sequence (P09923 whole entry, looked up): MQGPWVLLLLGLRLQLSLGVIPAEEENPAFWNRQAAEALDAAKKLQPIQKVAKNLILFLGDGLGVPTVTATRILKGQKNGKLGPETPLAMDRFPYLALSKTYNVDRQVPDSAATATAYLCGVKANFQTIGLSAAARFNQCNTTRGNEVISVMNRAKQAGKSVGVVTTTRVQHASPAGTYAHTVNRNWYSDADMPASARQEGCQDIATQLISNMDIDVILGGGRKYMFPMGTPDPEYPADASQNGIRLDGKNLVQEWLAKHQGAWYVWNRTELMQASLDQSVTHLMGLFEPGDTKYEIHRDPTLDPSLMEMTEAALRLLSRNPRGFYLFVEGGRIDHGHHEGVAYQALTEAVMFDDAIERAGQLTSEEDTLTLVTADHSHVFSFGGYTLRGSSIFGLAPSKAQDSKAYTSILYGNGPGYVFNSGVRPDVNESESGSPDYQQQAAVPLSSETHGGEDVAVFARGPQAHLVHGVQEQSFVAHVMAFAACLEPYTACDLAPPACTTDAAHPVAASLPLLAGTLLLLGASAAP
bIAP inhibitor: intestinal alkaline phosphatase (bovine) inhibition; inhibition, % at 20 µM; 190,000 tested, under 10 active; purified bovine IAP, CDP-star luminescence, 30 min;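 active = over 50% inhibition of intestinal alkaline phosphatase at 20 µM in the single-dose screen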
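System: purified bovine intestinal alkaline phosphatase (IAP) enzyme; Input: IAP diluted 1/65,000,000 in the well; Measured by: CDP-star luminescence signal; Compound dosing: 20 µM single dose; Incubation: 30 min reaction at room temperature.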
hIAP act: human IAP activation. P09923. purified human IAP, CDP-Star luminescence, 30 min; active compounds read high; 1 = vehicle-only enzyme, 0 = enzyme-free background. activation factor at 10 µM. hit rate 0.16% among 330,000;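 active = activation factor of the enzyme at least 2-fold when tested at 20 µM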
hIAP act confirm: human IAP activation confirmation; shares compounds with hIAP act; purified IAP, CDP-Star luminescence, 30 min; active compounds read low; activation (%Activity, negative = activation), % at 8.3 µM; hit rate 10% among 880; AID 434926;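 active = at least twofold enzyme activation in any of six single-dose repeats, which the averaged readout prints as negative percent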
Active calls of the source: *; · = no result given.

SMILES	mIAP block	mIAP act	bIAP act	hIAP inh	bIAP inhibitor	hIAP act	hIAP act confirm
CC(C)(C)NC(=O)CSc1nnc(-c2ccccc2)c(-c2ccccc2)n1	13	0.87	·	1	·	0.99	·
COC(=O)/C=C1\N/C(=N/c2nc(C)c3cc(OC)ccc3n2)NC1=O	1	0.99	·	-154	·	2.5*	-13
O=C1CC(c2ccco2)CC(O)=C1C=Nc1cc(Cl)ccc1Cl (configuration not stated)	40	0.6	1	2	-2	0.98	·
C/C(=N\NC(=O)C1CCCC1)c1ccc(C(C)C)cc1	-3	1	·	-13	·	1.1	·
Cc1ccc(S(=O)(=O)N2CCN(C(=O)c3cc(S(=O)(=O)N(C)C)ccc3N3CCCC3)CC2)c(C)c1	3	0.97	·	-16	·	1.2	·
Cc1[nH]nc(-c2ccc(O)cc2O)c1Oc1ccccc1	-26	1.3	1.2	-107	-16	2.1*	-17
CCN(CC(=O)NC(c1ccccc1)c1ccccc1)Cc1nc2ccccc2c(=O)[nH]1	-65	1.6	2.4*	-113	-142	2.1*	-65
Cc1cc(NC(=O)CSc2nnc(-c3ccc([N+](=O)[O-])cc3)o2)no1	-3	1	·	35*	·	0.65	-61
CNC(=S)NNC(=O)c1cccn(Cc2cccc(Cl)c2)c1=O	18	0.82	1.3	-101	-35	2*	6
CC(C)CC1NC(=O)c2ccc(Cl)cc2-n2c1nc1ccc(Cl)cc1c2=O (configuration not stated)	0	1	·	10	·	0.9	·
CCOc1ccc2oc(C(=O)NNC(=O)c3ccccc3O)c(C)c2c1	22	0.78	·	-137	·	2.4*	-37
O=C(NCCCN1CCOCC1)c1ccc(NS(=O)(=O)c2ccccc2)cc1	-5	1.1	·	-25	·	1.3	·
Cc1ccc(C(=O)Nc2ncn[nH]2)cc1	3	0.97	·	-112	·	2.1*	-8
CSc1cccc(NC(=O)C2CCCN(S(=O)(=O)c3ccc(F)cc3)C2)c1 (configuration not stated)	-35	1.4	0.9	-15	12	1.1	·
O=C(NNC(=S)NC(=O)c1ccccc1)c1cccnc1	17	0.83	·	-148	·	2.5*	-320*
Oc1ccc(/C=N/Nc2ncnc3nc[nH]c23)cc1	23	0.77	·	-45	·	1.4	·
CCC(C)c1ccc(C(C)NC(=S)NC2CCCCC2)cc1 (configuration not stated)	-370	4.7*	·	-256	·	3.6*	-72
CCOC(=O)CSc1c(-c2ccc(Cl)cc2)[nH]c2ccccc12	3	0.97	0.9	-4	8	1	·
CN(C)c1ccc(/C=C2\C(=N)N3N=C(CC(=O)N4CCCCC4)SC3=NC2=O)cc1	28	0.72	·	37*	·	0.63	7
COCCN(C(=O)CSc1n[nH]c(-c2ccccc2)n1)c1c(N)n(CC(C)C)c(=O)[nH]c1=O	-2	1	·	16	·	0.84	·
O=C(CCNS(=O)(=O)c1ccc(F)c(F)c1)NCCN1CCOCC1	8	0.92	·	-11	·	1.1	·
Nc1c(C(=O)CSc2nccn2-c2cccc(F)c2)c(=O)[nH]c(=O)n1C1CC1	0	1	·	-4	·	1	·
CN(CC(=O)Nc1ccccc1F)CC(=O)Nc1ccc(F)c(F)c1F	-3	1	1.5	-111	-45	2.1*	52
C[C@@H](NC(=O)c1[nH]cnc1C(=O)Nc1nccs1)c1ccccc1	3	0.97	·	-124	·	2.2*	12
CCCNC(=O)C(Cc1ccc(F)cc1)NC(=O)c1ccccc1 (configuration not stated)	-2	1	·	-4	·	1	·
c1ccc(-n2ncc3c2ncn2nc(-c4ccco4)nc32)cc1	30	0.7	1	52*	5	0.48	0
COc1cc(OC)cc(C(=O)NNC(=O)c2nn(C)c(=O)c3ccccc23)c1	-4	1	·	-106	·	2.1*	23
CCn1cc(CN2CCC(C(=O)Nc3cccc(-c4cccc(OC)c4)c3)CC2)cn1	-1	1	·	-13	·	1.1	·
CCCCCCn1ccc(=N)cc1	-1	1	0.9	-15	11	1.1	·

Source: PubChem
